Assay outcomes as filed in PubChem BioAssay.
Most compounds without a hit are left out; they make up all but 3.2% or so of the library.
OX1R antag-1 – blocks the human orexin 1 receptor. actives 1.8% (n = 330,000). AID 485270. O43613. OX1R-expressing cells, FRET antagonist read-out. inhibition, % at 6.6 µM; in the data active = inhibition mostly above about 38%, no sharp cut-off; inactive = mostly below about 40%;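 note: 0% = agonist challenge alone and 100% = reference antagonist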
Target sequence (O43613 whole entry, looked up): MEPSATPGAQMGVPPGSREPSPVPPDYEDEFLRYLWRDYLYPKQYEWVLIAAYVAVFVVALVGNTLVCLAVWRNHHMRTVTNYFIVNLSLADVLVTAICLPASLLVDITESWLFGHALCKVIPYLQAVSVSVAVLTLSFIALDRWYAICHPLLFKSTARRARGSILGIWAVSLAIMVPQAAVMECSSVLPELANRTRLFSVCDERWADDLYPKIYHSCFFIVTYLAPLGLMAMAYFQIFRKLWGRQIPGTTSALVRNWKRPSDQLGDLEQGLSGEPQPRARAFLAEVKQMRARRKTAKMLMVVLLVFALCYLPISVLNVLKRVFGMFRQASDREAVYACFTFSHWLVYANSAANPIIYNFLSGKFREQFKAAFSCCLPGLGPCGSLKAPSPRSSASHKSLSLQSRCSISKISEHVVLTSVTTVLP
OX1R antag-2 – human HCRTR1 antagonism; O43613; CHO/OX1R cells, Fluo-8 calcium fluorescence, orexin A; inhibition, % at 5 µM; actives 0.43% (n = 330,000); AID 434989;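 active = inhibition above its plate's threshold, mean inhibition of all tested compounds on the plate plus 3 SD, cut at about 37% in these data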;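 note: 0% = orexin A challenge wells and 100% = SB-334867-A antagonist wells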
zfTRPN1 agonist – activates the zebrafish TRPN1 channel; activation, % at 3 µM; AID 1424; HEK293 zebrafish TRPN1-YFP, Fluo-8 calcium fluorescence; 100% = response to 87 µM carbachol; actives 0.18% (n = 220,000);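 active = activation above its plate's cutoff, the mean activation of test wells on that plate plus 3 SD, cut at about 19% in these data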;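 note: 0% = DMSO alone and 100% = 87 µM carbachol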
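System: zebrafish TRPN1-YFP in HEK293 cells / Dosing: 3 µM single point / Timing: dye loading 1 h at 37 °C, then 30 min room temperature / Signal: Fluo-8 calcium fluorescence, excitation 470-495 nm, emission 515-575 nm / Read-out basis: percent activation from peak over basal fluorescence ratio, control-normalized / Control set: high carbachol 87 µM, low DMSO alone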
CHO parental Ca – signal in parental CHO cells, OX1R antagonist counter-screen; parental CHO-K1, ATP-induced calcium, Fluo-8 fluorescence; inhibition, % at 5.6 µM; actives 0.63% (n = 330,000);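 active = inhibition above that plate's mean sample inhibition plus 3 SD, cut at about 26% in these data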;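 note: 0% = ATP-challenged DMSO wells and 100% = DMSO wells without ATP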
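Test system: untransfected parental CHO cell line; also added: ATP stimulus; dosing: 5.6 µM, single dose; signal: calcium-sensitive Fluo-8 fluorescence; measure: percent inhibition of ATP-evoked calcium rise, normalized to controls; benchmarks: low control ATP plus DMSO, high control DMSO only; replication: one well per compound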
TRPML3 ag – agonists of human TRPML3 channel; actives 0.29% (n = 220,000); HEK293 TRPML3-YFP, Fluo-8 calcium fluorescence; 100% = the carbachol control signal; activation, % at 3 µM;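 active = activation above its plate's cutoff, the mean activation of the plate's test wells plus 3 SD, cut at about 12% in these data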;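 note: 0% = DMSO only wells and 100% = carbachol wells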
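Material: HEK293 cells stably carrying human TRPML3-YFP; compound dosing: single dose, 3 µM final nominal compound, 0.3% DMSO final; incubation: 1-h 37 °C dye load, 5-s basal, 120-s post-compound reads; technique: Fluo-8 intracellular calcium fluorescence, excitation 470-495 nm, emission 515-575 nm; read-out basis: percent activation from peak-to-basal fluorescence ratio, scaled between DMSO and carbachol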
GPR7 antag – human neuropeptides B/W receptor 1 antagonism. AID 1861. P48145. inhibition, % at 4.4 µM. actives 1.1% (n = 290,000). GPR7-expressing cells, fluorescence antagonist assay; in the data active = inhibition above about 16%, passing the limit was not always enough;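 note: cells stimulated with the agonist NPW; 0% = agonist with vehicle and 100% = vehicle without agonist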
Target sequence (P48145 whole entry, looked up): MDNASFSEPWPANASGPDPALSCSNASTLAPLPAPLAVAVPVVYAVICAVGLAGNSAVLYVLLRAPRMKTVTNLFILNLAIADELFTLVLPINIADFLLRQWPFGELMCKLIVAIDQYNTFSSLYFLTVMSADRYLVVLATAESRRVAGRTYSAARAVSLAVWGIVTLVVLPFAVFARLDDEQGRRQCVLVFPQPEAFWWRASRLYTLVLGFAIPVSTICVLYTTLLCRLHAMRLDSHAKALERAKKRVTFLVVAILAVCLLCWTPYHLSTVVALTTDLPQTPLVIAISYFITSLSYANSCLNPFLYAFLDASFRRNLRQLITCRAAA
OX1R Ca confirm – OX1R (human) antagonism, confirmed; CHO/OX1R cells, orexin A calcium Fluo-8 fluorescence; AID 492963; shares compounds with OX1R antag-2; actives 38% (n = 1,100); inhibition, % at 5 µM; in the data active = inhibition above about 29%;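 note: 0% = agonist challenge alone and 100% = reference antagonist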
CHO Ca triplic – counter-screen: parental CHO calcium response change, triplicate | inhibition, % at 5.6 µM | actives 9.3% (n = 1,100) | parental CHO-K1, ATP-induced calcium, Fluo-8 fluorescence | shares compounds with OX1R antag-2 | AID 492965;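 active = inhibition above a per-plate limit, the mean inhibition of that plate's test compounds plus 3 SD, cut at about 25% in these data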;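 note: 0% = ATP challenge with DMSO and 100% = DMSO without ATP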
OX1R HTRF conf – OX1R (human) antagonism, HTRF confirmed. shares compounds with OX1R antag-1. OX1R-expressing cells, HTRF antagonist assay. inhibition, % at 6.6 µM. actives 49% (n = 1,800). AID 492964; in the data active = inhibition above about 55%;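 note: CHO cells expressing OX1R stimulated with orexin A at about EC80; 0% = agonist challenge alone and 100% = reference antagonist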
CHO-K1 HTRF – signal in parental CHO-K1 cells, OX1R antagonist counter-screen | shares compounds with OX1R antag-1 | HTRF counterscreen | inhibition, % at 6.6 µM | actives 48% (n = 1,800) | AID 493232; in the data active = inhibition above about 17%;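 note: 0% = agonist challenge with vehicle and 100% = vehicle alone without agonist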
Numbers without * were called inactive; · = no result shown.

SMILES | OX1R antag-1 | OX1R antag-2 | zfTRPN1 agonist | CHO parental Ca | TRPML3 ag | GPR7 antag | OX1R Ca confirm | CHO Ca triplic | OX1R HTRF conf | CHO-K1 HTRF
COc1cccc(NC(=O)c2c(C)nn(-c3ccccc3)c2Cl)c1 | · | · | · | · | · | -2.9 | · | · | · | ·
CCN(CC(=O)Nc1cccc(S(=O)(=O)N(C)c2ccccc2)c1)Cc1ccccc1 | 28.2* | 77.5* | · | 14.7 | · | · | 19.4 | -9.4 | 54.0 | 3.3
O=[N+]([O-])c1ccc(O)c(/C=N/Nc2ccccc2Cl)c1 | 80.7* | 34.7 | 0.1 | 17.8 | 0.9 | -10.1 | 37.1* | 14.2 | 84.4* | 11.4
COc1cccc(NC(=O)CN(C)C(=O)c2ccccc2-c2nc3ccccc3s2)c1 | 99.8* | 17.4 | · | -37.1 | · | · | 16.5 | -4.5 | 88.4* | 5.4
Cc1ccc([C@@H]2CC=C(C(=O)O)[C@H](c3cccc(F)c3)N2S(=O)(=O)c2ccccc2C)cc1 | 71.1* | 50.4* | · | -14.1 | · | · | 25.9 | -3.3 | 85.6* | 3.5
COc1ccc2sc(-c3ccc(S(C)(=O)=O)cc3)c(C#CCO)c2c1 | 59.3* | 64.7* | · | 10.3 | · | · | 20.8 | 0.7 | 60.4* | 13.2
O=C(CN(c1cccc(C(F)(F)F)c1)S(=O)(=O)c1ccc(Cl)c([N+](=O)[O-])c1)NCc1ccccc1Cl | 22.8 | 8.0 | -1.5 | 10.8 | 0.4 | 14.2 | · | · | · | ·
CCN1C(=O)N/C(=C/c2ccc(C)o2)C1=O | 18.0 | -19.6 | 1.3 | -9.2 | 0.9 | 1.2 | · | · | · | ·
CC(Oc1ccc(Cl)cc1Cl)c1nc(-c2ccc(NC(=O)c3cccnc3)cc2)no1 (stereo unspecified) | -0.5 | -23.7 | 0.0 | -14.2 | 0.1 | 3.3 | · | · | · | ·
CC(=O)Nc1ccc(NC(=O)C(C)OC(=O)C(C)SCC(=O)Nc2ccc(F)cc2)cc1 (stereo unspecified) | 89.0* | 27.7 | · | -4.0 | · | · | 45.8* | -2.0 | 86.8* | -0.6
O=C(NC(=S)N1CCCCC1CO)c1cccs1 (stereo unspecified) | 6.8 | -12.5 | · | -5.4 | · | · | · | · | · | ·
CCC(C)NCCCOc1ccc(Cl)cc1C(C)(C)C (stereo unspecified) | 3.7 | -8.1 | 1.9 | -5.3 | 0.3 | -1.9 | · | · | · | ·
C[C@@H]1CCC2[C@](C)(CO)[C@@H](O)CC[C@]2(C)[C@@]12CC[C@@](CO)(CC(=O)O)O2 (stereo partly specified) | 6.1 | 0.7 | · | 3.5 | · | 12.2 | · | · | · | ·
CCOC(=O)C1=C(C)N(C[C@@H]2CC[C@@H](Cc3ccc(-c4ccccc4)cc3)O2)C(=O)NC1C1CC1 (stereo partly specified) | 34.0* | 50.8* | · | 12.3 | · | · | 10.0 | -17.8 | 28.4 | 0.9
CC(=O)Nc1ccc(NC(=O)C(C)OC(=O)CCC(=O)c2ccc(F)cc2)cc1 (stereo unspecified) | 15.3 | -1.4 | 0.5 | -1.7 | 0.5 | 7.2 | · | · | · | ·
CCn1c(N)c(C(=O)Nc2ccccc2C(=O)OC)sc1=S | 83.1* | 43.4 | 0.9 | -9.6 | -0.2 | -10.6 | 41.9* | -12.8 | 86.5* | 6.6
COc1ccc(Cc2n[nH]c(=S)n2C)cc1Br | 17.8 | -2.5 | 1.1 | -7.4 | 0.6 | -3.2 | · | · | · | ·
Cc1cccc(N2CCN(Cc3cn(C)nc3-c3ccccc3F)CC2)n1 | 17.7 | -25.4 | 0.3 | -18.1 | 0.6 | 9.7 | · | · | · | ·
COc1ccc2c(C#CCCO)c(-c3ccc(S(C)(=O)=O)cc3)sc2c1 | 3.6 | 6.2 | · | 6.5 | · | · | · | · | · | ·
CCc1ccc(NC(=O)c2ccc(F)c(S(=O)(=O)NCC3COc4ccccc4O3)c2)cc1 (stereo unspecified) | 55.7* | 35.6 | 2.2 | 14.0 | 0.6 | -3.0 | 24.1 | 30.0* | 31.6 | 12.3
N#CC(=C1CCCC1)c1nc(-c2ccccc2O)cs1 | 93.1* | 66.7* | 0.9 | -7.5 | -1.0 | -5.6 | 54.1* | -4.8 | 94.2* | -4.1
Cc1ccsc1/C=N/N=C1\C(=O)Nc2ccccc21 | 90.8* | 31.8 | 2.6 | -3.2 | 0.5 | -7.6 | 36.0* | 3.9 | 93.3* | 16.6
CCc1cccc(NC(=O)C2CCCN2S(=O)(=O)c2cccc3cccnc23)c1 (stereo unspecified) | 88.8* | 86.7* | · | -29.7 | · | 6.7 | 50.4* | -8.9 | 85.1* | 4.7
Cc1ccc(S(=O)(=O)N2[C@@H](c3cccc(Cl)c3)C(C(=O)O)=CC[C@H]2c2ccc(C(C)C)cc2)cc1 | 69.9* | 36.4 | · | 10.1 | · | · | 24.4 | 0.0 | 76.8* | 7.4
COCCCNC(=O)CCC(=O)NNc1nc2ccccc2c2nc(-c3ccccc3)nn12 | 95.3* | 33.4 | -0.4 | -25.5 | 0.5 | 2.3 | 28.9* | -13.1 | 81.5* | -1.2
SMILES | OX1R antag-1 | OX1R antag-2 | zfTRPN1 agonist | CHO parental Ca | TRPML3 ag | GPR7 antag | OX1R Ca confirm | CHO Ca triplic | OX1R HTRF conf | CHO-K1 HTRF
COc1ccc(OC)c(NC(=O)c2cc(OC(C)=O)cc(C(=O)Nc3cc(OC)ccc3OC)c2)c1 | 84.7* | 39.4 | · | -9.9 | · | -19.2 | 54.4* | -1.7 | 85.5* | 5.2
O=C1NC(Cc2c[nH]c3ccccc23)C(=O)N1Cc1ccc(CN2C(=O)NC(Cc3c[nH]c4ccccc34)C2=O)cc1 (stereo unspecified) | 53.5 | 9.5 | 0.1 | 7.9 | 0.8 | 10.4 | · | · | · | ·
CC(=O)Nc1cccc(NC(=O)c2c(-c3ccccc3Cl)noc2C)c1 | 3.8 | -12.8 | 4.3 | -4.5 | 1.8 | -5.3 | · | · | · | ·
Cc1nc2ccc3nc(NC(=O)c4ccco4)sc3c2s1 | 72.1* | 61.5* | -0.1 | -18.3 | 0.7 | -5.9 | 23.2 | -5.1 | 84.4* | 1.6
c1ccc(-c2nccc(-c3ccc4c(c3)OCO4)n2)cc1 | 90.0* | 33.4 | -1.1 | -9.2 | -1.0 | 0.9 | 12.6 | 16.7 | 83.9* | 8.2
CCOC(=O)Cn1c(S(=O)(=O)Cc2ccc(Cl)cc2)nc(-c2ccccc2)c1-c1ccccc1 | 8.2 | -44.7 | -0.3 | -26.8 | 0.2 | -8.7 | · | · | · | ·
Cc1ccc2c(c1)Oc1ccccc1C=C2C(=O)O | 8.1 | -30.8 | 2.2 | -22.7 | 0.8 | 1.7 | · | · | · | ·
COc1ccc(NC(=S)c2ccncc2)cc1 | 16.0 | -11.5 | 0.7 | -8.1 | 1.1 | -10.0 | · | · | · | ·
CN(CC(=O)Nc1nc2ccccc2s1)S(=O)(=O)c1ccc(Br)cc1 | 48.2* | 69.5* | 1.4 | 19.4 | 0.3 | -5.2 | 7.7 | -0.2 | 26.4 | 7.0
CCOc1ccc2noc3c2c1C(=O)c1ccccc1-3 | 49.9 | 31.9 | 4.5 | 28.3 | 3.5 | -3.0 | · | · | · | ·
